Test results: PMC3428850 (Molecular cancer therapeutics, 2012)
“And” between values parts separate entries of the source, which are not always exact repeats. Equal entries are not always repeated. Where two headings read alike, the source gives them in different places.

Tests used:
PI-3K = assay: PI-3K-dependent AKT phosphorylation; format: cell-based, human; settings: read-out: IC50 PI-3K-mediated AKT phosphorylation; MCF7 cells, IGF-1 stimulated
In short: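 MCF7 cells in RPMI 1640/10% FBS. Exposed to a concentration range of test compound for 1 h, then 50 ng/ml IGF-1 for 30 min. Western blot of AKT Ser473 relative to total AKT. Rise above unstimulated baseline in treated cells expressed as % of the rise in control cells. Mean of three independent experiments fitted to a sigmoidal dose-response curve for IC50.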

T47D cells = assay: cell growth inhibition, SRB assay, 5-day continuous exposure; format: cell-based; settings: Homo sapiens, 120 h
In short: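 Human cancer cells in RPMI 1640 with 10% FBS, penicillin/streptomycin, at 37 °C and 5% CO2. Test compound (10 mM DMSO stock) given by continuous exposure for 5 days. Growth measured by SRB assay. […] Means ± SD of 3 independent experiments.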

[1] = format: in vivo, mice; settings: for concentration at 60 min / concentration at 120 min: female, CD1-nu/nu (athymic), mouse, intravenous, 12.5 mg/kg
In short: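 Female athymic CD1-nu/nu mice kept in SPF isolators, bearing MCF7 or SW620 xenografts (650 mm³). Test compound 12.5 mg/kg i.v. in equimolar phosphoric acid/saline, pH 5. Tumours homogenised in PBS (1:3 w/v) on ice. Plasma and tumour concentrations by LC-MS/MS. Means ± SD of 3 mice per time point.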

DNA-PK = DNA-PK (Homo sapiens, UniProt P78527); assay: DNA-PK ex vivo pharmacodynamic assay, p53 peptide; design: species or system mice; settings: SW-620, mouse, iv, read-out: inhibition of DNA-PK activity ex vivo in tumour
In short: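 SW620 s.c. xenografts in female athymic CD1-nu/nu mice. Test compound 2.5 or 25 mg/kg i.v. (vehicle equimolar phosphoric acid, pH 5) or vehicle alone. Killed after 1 or 4 h. Tumours excised and homogenised. DNA-PK activity by ELISA of DNA-PK-dependent p53 peptide (Ser15) phosphorylation in homogenates. 3 mice per time point, mean ± SD.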

solubility = format: physicochemical; settings: compared with NU7441
PI-3K γ = PI-3K γ (Homo sapiens, UniProt P48736); assay: cell-free assay, PI-3K isoforms; format: biochemical; settings: Supplementary Figure 1
PI-3K γ, sequence (P48736 whole entry, species assumed, canonical isoform): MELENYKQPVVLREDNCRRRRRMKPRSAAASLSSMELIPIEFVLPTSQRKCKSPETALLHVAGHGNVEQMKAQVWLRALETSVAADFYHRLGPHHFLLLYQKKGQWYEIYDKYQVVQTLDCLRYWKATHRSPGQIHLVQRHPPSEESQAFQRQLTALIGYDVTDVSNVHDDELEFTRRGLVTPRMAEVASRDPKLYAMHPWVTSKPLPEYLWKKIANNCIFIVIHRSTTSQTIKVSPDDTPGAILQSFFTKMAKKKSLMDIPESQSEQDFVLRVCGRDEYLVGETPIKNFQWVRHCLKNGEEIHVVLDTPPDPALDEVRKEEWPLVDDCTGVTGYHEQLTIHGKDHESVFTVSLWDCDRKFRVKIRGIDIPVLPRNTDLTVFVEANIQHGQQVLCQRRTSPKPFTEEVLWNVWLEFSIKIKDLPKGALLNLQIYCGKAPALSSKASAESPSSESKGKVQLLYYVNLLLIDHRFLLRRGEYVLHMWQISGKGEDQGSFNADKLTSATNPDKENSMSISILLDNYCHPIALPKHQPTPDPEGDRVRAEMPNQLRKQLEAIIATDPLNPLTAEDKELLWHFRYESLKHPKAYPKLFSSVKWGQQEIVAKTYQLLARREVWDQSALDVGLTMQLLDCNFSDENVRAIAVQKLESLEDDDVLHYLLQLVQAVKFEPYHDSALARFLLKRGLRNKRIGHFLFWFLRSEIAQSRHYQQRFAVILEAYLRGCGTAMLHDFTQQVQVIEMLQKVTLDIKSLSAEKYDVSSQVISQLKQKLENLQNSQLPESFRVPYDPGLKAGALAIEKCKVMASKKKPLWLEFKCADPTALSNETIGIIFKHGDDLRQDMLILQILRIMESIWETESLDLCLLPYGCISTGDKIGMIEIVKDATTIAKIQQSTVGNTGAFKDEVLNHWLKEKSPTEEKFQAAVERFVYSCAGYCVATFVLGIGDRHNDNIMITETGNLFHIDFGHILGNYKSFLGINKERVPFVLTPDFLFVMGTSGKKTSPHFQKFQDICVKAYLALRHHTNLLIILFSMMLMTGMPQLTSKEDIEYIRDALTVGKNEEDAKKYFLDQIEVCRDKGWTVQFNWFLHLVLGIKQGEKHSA

CCN1CCN(CC(=O)Nc2ccc(-c3cccc4c(=O)cc(N5CCOCC5)oc34)c3sc4ccccc4c23)CC1 [KU-0060648, 2-(4-ethylpiperazin-1-yl)-N-(4-(2-morpholino-4-oxo-4H-chromen-8-yl)dibenzo[b,d]thiophen-1-yl)acetamide]
IC50 (PI-3K): 39 nM and 40 nM | GI50 (T47D cells): 410 nM | inhibition at 1 µM (T47D cells; read-out: inhibition of cell growth): > 50% | concentration maintained in the tumour ([1]; MCF7 xenografts, 12.5 mg/kg i.v., for at least 4 hours): over 1 μM | concentration at 60 min ([1]; plasma): 1000 ± 600 nM | concentration at 120 min ([1]; plasma): 800 ± 500 nM | concentration at 60 min ([1]; tumour (MCF7 xenograft)): 7000 ± 3800 nM | concentration at 120 min ([1]; tumour (MCF7 xenograft)): 4700 ± 1100 nM | inhibition at 25 mg/kg (DNA-PK): ~100% | fold greater solubility (solubility): > 500 fold | potency rank among the four PI-3K isoforms (PI-3K γ): least potency
